71 compounds from ChEMBL document CHEMBL4513216, “Probing the Open Global Health Chemical Diversity Library for Multistage-Active Starting Points for Next-Generation Antimalarials” (ACS Infect Dis, 2020) can be followed below.

A short description of this data set: Toxicity liver stage against HepG2, at 10uM. The format is cell-based. Details: test concentration 10 uM, cell line HepG2-A16-CD81EGFP. The following applies: human, HepG2-A16-CD81EGFP cells; read-out: INHIBITION
The gist of the method:
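Uninfected HepG2-A16-CD81EGFP cells, 3 × 10^3 per well, 1536-well, plated on prespotted compound at 10 μM final, parasite-free screening media added to match infected plates; puromycin 10 μM positive, DMSO 0.5% negative; run in parallel with 48 h PbLuc assay at 37 °C, 5% CO2; viability by CellTiter-Glo luminescence, normalized to controls.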
Take `O=C(NC[C@H]1OC[C@@H](NC2CCOCC2)[C@@H]1O)Nc1ccccc1`: the cytotoxicity at 10 µM was -5.75%.

As for `COc1cc(CN2CCCCCC2c2cccs2)cc(OC)c1O` (stereo unspecified), the cytotoxicity at 10 µM came out at 8.6%. The same measure for `O=C(C1CC1)N1CCN2C[C@H](c3ccccc3)[C@@H](CO)[C@H]2C1`: 4.9%; for `Cc1nn2c(NC(=O)CSc3nccn3C)csc2nc1=O`: 9.71%. Consider `O=c1c(NCc2ccccn2)c(NCC(O)CN2CCOCC2)c1=O` (stereo unspecified), for which the cytotoxicity at 10 µM is -54.5%. Take `Cc1cnc2c(c1NCc1ccc(F)cc1)c(=O)n(C)c(=O)n2C`: the cytotoxicity at 10 µM was -7.36%.

On to `CCN(C)C(=O)c1ccnn1-c1ccc2ccccn12`, for which the cytotoxicity at 10 µM was determined as 6.71%.

For `O=C(C1CC1)N1CCC2(CC1)CNCCO2`, the cytotoxicity at 10 µM is -2.82%. The result for `CNC(=O)C1CC2(CCN(C(=O)c3csnn3)CC2)c2ccccc21` (stereo unspecified) reads -154%; that for `COCC1CN(S(=O)(=O)C2CC2)Cc2ncn(CC3CC3)c21` (stereo unspecified), 9.03%; that for `Cc1ccccc1COCCOCn1c(C)cc(=O)[nH]c1=O`, 2.56%. Turning to `O=C(c1ccnn1COc1ccc(Cl)cc1)N1CCOCC1`, the cytotoxicity at 10 µM is -3.94%. The result for `CN(C)Cc1cccc(-c2cccnc2C(=O)NCc2cn(C)cn2)c1` reads 4.09%; that for `Cc1noc(C2CCCN(C(=O)c3cc(Cl)c(Cl)n3C)C2)n1` (stereo unspecified), 13.6%. For the compound `COCCNC(=O)N1CCOCC1c1c(C)nn(C)c1C` (stereo unspecified), the cytotoxicity at 10 µM was -8.18%. The result for `COc1c(NS(=O)(=O)c2ccc(C)c(C)c2)c(C)nn1C` reads 3.73%; that for `CCN(C(=O)CN1CCn2c(nnc2C2CC2)C1)C1=CCCCC1`, 10%. Consider `O=C(NCc1cccnc1-n1cncn1)c1ccncc1`, for which the cytotoxicity at 10 µM turned out to be 5.91%. The result for `Cc1cccc2nc(CNC(=O)N3CCC(OCC4CC4)CC3)cn12` reads -2.02%; that for `Cc1cccc(C(C)(C)NC(=O)CCS(C)(=O)=O)c1`, 2.41%. The result for `CCCc1nc(C)c(C(=O)NCCn2ccnc2)s1` reads 8.14%. The result for `Cc1cccc2c(CCNC(=O)NCCC[S+](C)[O-])c[nH]c12` (stereo unspecified) reads -25.4%; that for `O=C(CCN1C(=O)CCC1=O)Nc1ccc(Oc2ccc(Cl)cc2)nc1`, -23.5%; that for `Cc1occc1C(=O)N(CCN(C)C)Cc1ccccn1`, 7.65%. Turning to `CN(CCOc1ccc(Cl)cc1)Cc1ccc(S(=O)(=O)N(C)C)o1`, the cytotoxicity at 10 µM was 33.6%. As to `CC(C)Cc1noc(CN2CCOCC2C)n1` (stereo unspecified), the cytotoxicity at 10 µM is 2.8%. Consider `COc1ccccc1C(C)N1CCN(S(C)(=O)=O)CC1` (stereo unspecified), for which the cytotoxicity at 10 µM was 9.62%. The result for `CCN(CC(=O)N(C)C)S(=O)(=O)c1cnc2c(c1)c(C)nn2C` reads 2.59%; that for `Cc1cn2c(n1)C(CNCc1ccc(C)s1)CCC2` (stereo unspecified), -26.3%. The same measure for `O=C(NC1CC1)c1cc2c(s1)CCN2C(=O)C1CC1`: 6.17%; for `O=C1[C@H]2CN(c3cnccn3)C[C@H]2CN1CC1CC1`: -108%. The same measure for `CCC(=O)N1CCC2(CC1)CC(CC(=O)N(C)C)c1ccc(F)cc12` (stereo unspecified): -101%. As for `O=C(c1cccs1)N1CCC2(C1)c1ccccc1S(=O)(=O)N2CC1CC1` (stereo unspecified), the cytotoxicity at 10 µM is -4.27%. With `CC(Cn1cncn1)NCc1csc2c1CCCC2` (stereo unspecified), the cytotoxicity at 10 µM was -1.53%. For the compound `CCc1ncc2c(n1)CN(C(=O)CC(C)NC(C)=O)C2` (stereo unspecified), the cytotoxicity at 10 µM came out at 3.6%.

For the compound `CCC(Nc1nc(CCN)nc2ccccc12)c1cccs1` (stereo unspecified), the cytotoxicity at 10 µM is -3.09%. The result for `CCCc1cc(CN(C)C2CSCCSC2)n[nH]1` reads 0.786%; that for `COc1cc(CN2CCC3(CC2)[C@H](O)C[C@@H]3OCCO)ccc1F`, -12.2%; that for `Cc1nccn1CCC1CCCCN1Cc1ccc2c(c1)OCCO2` (stereo unspecified), -7.63%. As for `CN(Cc1cc2n(n1)CCNC2)Cc1noc(C2CCC2)n1`, the cytotoxicity at 10 µM was 15.2%. Consider `COc1ccccc1N1CCN(C(=O)CSCC2CC2)C(C)C1` (stereo unspecified), for which the cytotoxicity at 10 µM turned out to be 4.06%. The result for `O=C(CCc1ccccn1)NC1CCCN(C2Cc3ccccc3C2)C1` (stereo unspecified) reads 1.96%; that for `COC(=O)c1ccc(-c2noc(CN(CCO)Cc3cccs3)n2)cc1`, 6.43%. For the compound `CN(C)[C@H]1CCCCN(C(=O)COCc2nc3cc(F)ccc3[nH]2)C1`, the cytotoxicity at 10 µM worked out at 0.185%. The same measure for `Nc1nc(CCC(=O)N2C[C@H](c3ccccc3)[C@@H](N)C2)cs1`: 4.49%; for `COCC1(CNC(=O)Nc2cc(F)ccc2OC)CCCC1`: 5.17%; for `Cn1cnnc1CCC(=O)N1CCCC(OCc2cccnc2)C1` (stereo unspecified): 2.66%. The result for `COc1ccc(-c2n[nH]cc2CN(C)Cc2nccn2C)c(F)c1` reads -2.77%. The same measure for `O=C1CCCN1CCN1CC[C@@]2(O)CCN(c3ncccn3)C[C@H]2C1`: -2.61%. Consider `COC(=O)c1cc(CN2CCN(c3nc(C)cnc3C)CC2)ccc1O`, for which the cytotoxicity at 10 µM was determined as 0.171%. The result for `COCC1(C(=O)N[C@H]2CN(c3ccnc(C)c3)C[C@@H]2C2CC2)CCC1` reads -160%; that for `CCC[C@@H]1CN(C(=O)c2cnc3ccccc3c2)C[C@H]1NS(C)(=O)=O`, -11.1%. For the compound `O=C(c1cnco1)N1CCCC(Cc2cccc3ncccc23)C1` (stereo unspecified), the cytotoxicity at 10 µM worked out at 2.16%. The same measure for `CC1CN(C)CCN1C(=O)c1ccn(-c2cccc(F)c2)n1` (stereo unspecified): -1.87%; for `Cc1nc(C)n(CC2CN(Cc3cc(C#N)ccc3F)CCO2)n1` (stereo unspecified): -1.56%. On to `CC(NC(=O)NCc1cc[nH]n1)c1ccc2c(c1)CCC(=O)N2` (stereo unspecified), for which the cytotoxicity at 10 µM was -9.37%.

Turning to `CCc1nc(C2CCCN2CCCS(=O)(=O)c2ccccc2)no1` (stereo unspecified), the cytotoxicity at 10 µM is -6.15%.

As for `Cc1ccc(-c2nc(CN3CCCC3Cn3cc(C)cn3)no2)cc1` (stereo unspecified), the cytotoxicity at 10 µM stood at 4.07%. Take `CC(C)Oc1ccccc1CNC(=O)N1CCC(n2cncn2)CC1`: the cytotoxicity at 10 µM worked out at 2.38%. The same measure for `CCOC(=O)N1CCN(c2nc(NCCCO)c3ccccc3n2)CC1`: -9.21%; for `CC(C)(C)C(=O)N1C[C@H](c2ccsc2)[C@H]2CN(C3CCCCC3)CC[C@H]21`: 5.9%.

Take `Cc1ccc(N2CCO[C@H]3CN(Cc4ccccn4)C[C@H]32)nn1`: the cytotoxicity at 10 µM is -79.8%. The same measure for `CC1CCN(CCCNS(=O)(=O)c2cc(F)cc(F)c2)CC1`: 11.3%; for `O=C(CC1CC1)NCc1cn2c(n1)CN(Cc1cccc(F)c1)CC2`: -85.8%.

Turning to `CCOCC1CN(C(=O)c2cnoc2C)Cc2cn(C)nc21` (stereo unspecified), the cytotoxicity at 10 µM stood at 12.9%. The same measure for `CN1CCN(c2ccc3ccc(C(=O)N4CCCO4)cn23)CC1`: 13.4%. The same measure for `O=C(c1ccncc1F)N1Cc2nc(CN3CCCCC3)oc2C1`: -105%. In the case of `N#Cc1cccc(N2CCCC3(CNCCO3)C2)n1` (stereo unspecified), the cytotoxicity at 10 µM turned out to be 13.7%.

On to `COC[C@@]12CCO[C@@H]1CCN(Cc1ccccc1OC)C2`, for which the cytotoxicity at 10 µM is -110%. The result for `O=C(NC1CCC1)[C@H]1C[C@H]2CN(S(=O)(=O)c3ccccc3)C[C@@H]1O2` reads -9.02%; that for `O=C(CN1C[C@@H]2CC[C@H]1CN(Cc1ccccn1)C2)NCc1cccs1`, -24.2%.
